Screening results as filed in PubChem BioAssay.
Only some compounds are listed: those with a hit (about 2.7% of all), similar ones and a draw of the others.
V1R ag counter = counter-screen for oxytocin receptor agonists: human V1a receptor agonists. P37288. CHO-V1R cells, Fluo-8 calcium fluorescence, agonist mode; 0% DMSO, 100% 3 nM vasopressin. activation, % at 3 µM. 320,000 compounds, 0.25% hits. AID 2797;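 active = activation above the mean activation of all tested compounds plus 3 SD, per screening run, cut at about 20% in these data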;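 note: signal is peak over basal fluorescence ratio across a 100 second FLIPR read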
Target sequence (P37288 whole entry, looked up): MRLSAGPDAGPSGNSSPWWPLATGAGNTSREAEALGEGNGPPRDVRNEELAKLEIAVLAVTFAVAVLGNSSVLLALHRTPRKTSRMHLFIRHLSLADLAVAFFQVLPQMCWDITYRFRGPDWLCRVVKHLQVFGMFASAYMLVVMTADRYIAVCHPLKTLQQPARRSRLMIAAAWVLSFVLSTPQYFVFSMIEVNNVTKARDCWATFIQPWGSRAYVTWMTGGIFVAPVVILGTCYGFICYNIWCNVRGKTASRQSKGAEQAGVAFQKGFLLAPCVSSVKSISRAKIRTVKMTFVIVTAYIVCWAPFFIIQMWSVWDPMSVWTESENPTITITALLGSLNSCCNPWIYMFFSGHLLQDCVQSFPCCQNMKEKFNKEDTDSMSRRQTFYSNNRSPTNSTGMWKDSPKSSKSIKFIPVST
OXTR ag = activates the human oxytocin receptor | P30559 | CHO-OTR cells, Fluo-8 calcium fluorescence; normalized: DMSO 0%, oxytocin 100% | activation, % at 3 µM | 320,000 compounds, 0.32% hits;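 active = activation above the mean of all tested compounds plus 3 SD, cutoff set per screening run, cut at about 20% in these data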;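 note: peak over basal fluorescence ratio from a 100 s FLIPR kinetic read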
Target sequence (P30559 whole entry, looked up): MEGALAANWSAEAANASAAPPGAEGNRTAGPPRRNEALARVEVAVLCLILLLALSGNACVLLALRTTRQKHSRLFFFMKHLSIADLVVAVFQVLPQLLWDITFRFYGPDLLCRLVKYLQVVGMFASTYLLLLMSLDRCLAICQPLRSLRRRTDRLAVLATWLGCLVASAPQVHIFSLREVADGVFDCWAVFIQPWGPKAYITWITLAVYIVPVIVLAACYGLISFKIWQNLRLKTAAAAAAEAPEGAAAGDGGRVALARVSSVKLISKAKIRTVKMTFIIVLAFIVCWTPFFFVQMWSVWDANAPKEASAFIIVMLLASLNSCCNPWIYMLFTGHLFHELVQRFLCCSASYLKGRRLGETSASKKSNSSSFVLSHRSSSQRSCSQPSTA
CHO parental Ca = signal in parental CHO cells, OX1R antagonist counter-screen; 330,000 compounds, 0.63% hits; parental CHO-K1, ATP-induced calcium, Fluo-8 fluorescence; inhibition, % at 5.6 µM;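 active = inhibition above that plate's mean sample inhibition plus 3 SD, cut at about 26% in these data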;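 note: 0% = ATP-challenged DMSO wells and 100% = DMSO wells without ATP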
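Assay system – parental CHO cells · Reagent – ATP stimulus · Detection – intracellular calcium via Fluo-8 no-wash fluorescent dye · Evaluation – percent inhibition of ATP-evoked calcium rise, normalized to controls · Controls – ATP wells versus no-ATP DMSO wells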
OX1R antag-1 = antagonists of human orexin 1 receptor; CHO/OX1R cells, Fluo-8 calcium fluorescence, orexin A; AID 434989; 330,000 compounds, 0.43% hits; inhibition, % at 5 µM;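 active = inhibition above its plate's threshold, mean inhibition of all tested compounds on the plate plus 3 SD, cut at about 37% in these data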;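 note: 0% = orexin A challenge wells and 100% = SB-334867-A antagonist wells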
OX1R antag-2 = OX1R (human) antagonism. O43613. OX1R-expressing cells, FRET antagonist read-out. inhibition, % at 6.6 µM. 330,000 compounds, 1.8% hits. AID 485270; in the data active = inhibition mostly above about 38%, no sharp cut-off; inactive = mostly below about 40%;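 note: 0% = agonist challenge alone and 100% = reference antagonist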
OXTR potentiator = potentiators of human oxytocin receptor; activation, % at 3 µM; AID 2445; CHO-OTR cells, Fluo-8 calcium fluorescence, potentiator mode; 0% = oxytocin EC15, 100% = EC100; 320,000 compounds, 0.061% hits;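 active = activation above that plate's cutoff, the mean activation of tested compounds plus 3 SD, cut at about 6.6% in these data, passing the limit was not always enough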;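 note: 100% uses oxytocin at 75 nM as the full agonist control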
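Assay system: CHO cell line stably expressing human OTR. Reagent: EC15 oxytocin agonist. Dosing: single dose, 3.0 µM nominal final compound concentration. Timing: compound 6 min at room temperature before oxytocin, 100 s read. Signal: kinetic Fluo-8 calcium fluorescence. Controls: oxytocin EC15 low and EC100 high.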
OXTR agonist cf = human OXTR agonism, confirmation; shares compounds with OXTR ag; CHO-OTR cells, Fluo-8 calcium fluorescence, agonist; activation, % at 3 µM; 390 compounds, 20% hits; AID 434963;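 active = mean activation above about 20% derived from the earlier single-dose screen, limit read from the data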;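 note: peak over minimum fluorescence ratio per well during a 100 second FLIPR read; 0% = DMSO alone and 100% = oxytocin high control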
V1aR counter 3x = V1R agonism in triplicate, counter-screen for OXTR agonists | shares compounds with OXTR ag | CHO-V1R cells, Fluo-8 calcium fluorescence, agonist | activation, % at 3 µM | 390 compounds, 10% hits | AID 434991;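 active = mean activation over triplicate exceeds the hit threshold set in the earlier primary screen, cut at about 20% in these data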;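 note: peak over basal fluorescence ratio within a 100 second read; 0% = DMSO alone and 100% = 3 nM vasopressin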
* = called active by the depositor; · = no result given; ! = not confirmed by another sample.

SMILES | V1R ag counter | OXTR ag | CHO parental Ca | OX1R antag-1 | OX1R antag-2 | OXTR potentiator | OXTR agonist cf | V1aR counter 3x
O=C(C1CCCCC1)N1CCCc2ccccc21 | -1.1 | 29.6* | -17.0 | -32.4 | 11.8 | -19.6 | 5.2 | -0.5
COc1ccc(C2=NO[C@@H]3C(=O)N(C4CCCCC4)C(=O)[C@H]23)cc1OC | 17.5 | 21.1* | 5.6 | -0.5 | 4.4 | -7.7 | 12.2 | 13.0
COc1ccc2nc(NC(=O)c3ccccc3O)sc2c1 | 15.9 | 20.5* | 6.7 | -12.3 | 6.8 | -25.5 | 10.8 | 9.4
N=c1n(CC(=O)c2ccc(Br)s2)c2ccccc2n1Cc1ccccc1 | 19.0 | 23.1* | 4.5 | 24.6 | 6.7 | -22.9 | 21.9* | 12.9
C1CCC(C(CC2CCCCN2)C2CCCCC2)CC1 (configuration not stated) | 9.6 | 21.2*! | 3.0 | -9.1 | 5.2 | -4.5 | 5.2 | 2.7
COc1ccc(-c2ccc(NC(=O)c3ccco3)cc2)nn1 | 0.0 | 0.7 | 2.4 | -14.7 | 11.4 | 8.7 | · | ·
O=C(N/N=C/c1ccc2c(c1)OCO2)C1CC1 | -0.9 | 0.0 | -5.7 | 17.2 | 18.4 | -9.5 | · | ·
COc1cccc(Nc2c(Nc3cccc(OC)c3)c(=O)c2=O)c1 | 2.1 | 1.2 | 3.8 | -7.6 | 10.0 | -8.7 | · | ·
O=C(NCc1ccccc1)c1sc(=S)n2c1[nH]c(=O)c1ccccc12 | 12.9 | 21.0* | -0.6 | 9.8 | 38.3 | -23.1 | 11.7 | 11.1
CC(NC(=O)CN1CCOCC1)c1ccccc1 (configuration not stated) | 1.1 | 20.6* | 4.9 | -2.5 | -0.4 | 1.5 | -0.5 | -0.2
Cc1cc(-c2nnc(SCC(=O)Nc3ccccc3C(F)(F)F)o2)c(C)n1-c1ccccc1 | 16.4 | 21.3* | -5.4 | 1.9 | 10.9 | -24.2 | 24.3* | 11.0
Cc1cc(/C=C(\C#N)C(N)=O)c(C)n1-c1ccc(N2CCOCC2)c([N+](=O)[O-])c1 | 11.2 | 22.9* | -24.3 | -19.3 | 39.6 | -6.4 | 12.3 | 19.3
O=C(Nc1ccncc1)c1cc2ccccc2cc1O | 15.2 | 15.8 | 8.1 | 4.6 | 6.6 | -18.4 | · | ·
COc1cc(F)c(S(=O)(=O)N2CCOc3ccccc32)cc1OC | 2.4 | 1.1 | -5.9 | -23.6 | 6.7 | -6.2 | · | ·
N#Cc1cccc(NC(=O)COC(=O)c2cc(S(=O)(=O)Nc3ccccc3Cl)ccc2O)c1 | 15.0 | 19.7* | 3.9 | 14.7 | 37.9* | -9.9 | 11.1 | 11.1
COC(=O)C1=C(C)N(Cc2ccccc2)C(=NCc2cc(OC)c(OC)c(OC)c2)N[C@H]1c1cccc(F)c1 | 0.4 | 20.9* | -29.3 | -33.6 | 25.0 | -8.0 | 2.3 | 0.4
O=C(NCCCl)c1ccc(OCc2ccccc2)cc1Cl | 10.4 | 22.0* | -8.8 | -10.8 | 1.8 | -10.3 | 0.1 | -0.2
CCOc1ccc(OCC)c(NC(=O)CSc2nnnn2CC)c1 | -0.5 | 22.5* | -3.4 | -19.1 | 13.3 | -16.3 | -1.2 | -0.8
O=C(Nc1nc(-c2cccs2)c(C(=O)C(F)(F)F)s1)c1ccco1 | 2.9 | 0.2 | 6.6 | -21.8 | 20.4 | -8.5 | · | ·
CC(=O)Nc1ccc(NC(=O)C(C)OC(=O)/C(C#N)=C/c2ccc(N(C)C)cc2)cc1 (configuration not stated) | 16.3 | 19.7* | 34.0 | 29.4 | 35.6 | -23.5 | 13.3 | 12.6
CN(C)CCCN(C(=O)CCc1ccccc1)c1nc2ccc(Cl)cc2s1 | 13.6 | 24.2* | 22.2 | 1.7 | 6.4 | -12.2 | 5.5 | 2.3
Cc1nc(SCc2nc3ccccc3[nH]2)c2oc3cc([N+](=O)[O-])ccc3c2n1 | -0.8 | -2.3 | -24.0 | -19.7 | 22.3 | 1.6 | · | ·
CCNc1ccc(C(=O)OCC(=O)NCc2ccc(C)cc2)cc1[N+](=O)[O-] | 0.7 | -1.0 | -16.4 | -22.6 | 20.7 | -2.2 | · | ·
CCOC(=O)N1CCN(C(=O)/C(=C/c2cccs2)NC(=O)c2ccc(OC)c(OC)c2)CC1 | 1.3 | 2.0 | -11.1 | -34.6 | 9.2 | -6.6 | · | ·
CCOC(=O)c1sc2ncn(CC(=O)Nc3cc(C)on3)c(=O)c2c1C | 1.0 | 1.1 | -10.9 | 0.2 | 4.9 | 1.1 | · | ·
SMILES | V1R ag counter | OXTR ag | CHO parental Ca | OX1R antag-1 | OX1R antag-2 | OXTR potentiator | OXTR agonist cf | V1aR counter 3x
Cc1cccc(-c2noc(CN(C(=O)c3ccc(Br)o3)C(C)C)n2)c1 | -1.2 | -1.6 | -14.8 | -21.1 | 35.0 | -12.9 | · | ·
Cc1ccc(NC(=O)NC(=O)N(C(C)C)S(=O)(=O)c2ccc(C)cc2)cc1 | 0.8 | 0.4 | -9.5 | -25.2 | 16.7 | 0.8 | · | ·
Cc1cc(N2CCN(C(=O)c3ccco3)CC2)c2ccccc2n1 | 0.4 | 0.5 | -8.5 | -27.3 | 14.6 | 1.6 | · | ·
COc1ccc2c(=O)c(-c3ccc(C)cc3)c(-c3ccccc3)oc2c1 | · | · | -28.5 | -17.9 | 3.3 | · | · | ·
Cc1ccc(N/N=C(\C#N)C(N)=S)c(C)c1 | 11.4 | 23.9* | 11.1 | -1.4 | 18.4 | -11.5 | 6.6 | 5.8
Cc1ccccc1CNC(=O)C1CCC(=O)N(C2CCCCCC2)C1 (configuration not stated) | 0.5 | -0.3 | -22.2 | -33.6 | 22.3 | 0.9 | · | ·
CCCN(CC(=O)Nc1ccccc1OC)C(=O)c1cc(-c2cccs2)nn1-c1ccccc1 | -0.6 | -1.2 | -17.5 | -23.0 | 38.0 | -6.7 | · | ·
CCn1c2ccccc2c2cc(CNCc3ccc(OC)cc3OC)ccc21 | 4.7 | 23.2* | -12.6 | 16.0 | 21.6 | -12.2 | 5.3 | 2.1
Cc1cccc(C(=O)Nc2sc3c(c2C(=O)O)CCC3)c1 | -0.7 | -0.8 | -3.4 | -3.7 | 9.1 | 4.0 | · | ·
N#CCn1c2ccccc2c2nc3ccccc3nc21 | -0.2 | -0.6 | -15.6 | -5.3 | 60.7 | -3.3 | · | ·
CSc1nc(-c2ccccc2)c(-c2ccccc2)[nH]1 | 18.2 | 22.7* | 26.2 | -9.0 | 23.6 | -19.7 | -0.9 | 0.2
COC(=O)c1ccc(NC(=O)c2nc(S(=O)(=O)Cc3cccc(C)c3)ncc2Cl)cc1 | -1.0 | -2.1 | 28.0 | 45.2 | 20.8 | -11.3 | · | ·
